The values that follow come from ChEMBL document CHEMBL1138216, “Design and synthesis of novel derivatives of the muscarinic agonist tetra(ethylene glycol)(3-methoxy-1,2,5-thiadiazol-4-yl) [3-(1-methyl-1,2,5,6-tetrahydropyrid-3-yl)-1,2,5-thiadiazol-4-yl] ether (CDD-0304): effects of structural modifications on the binding and activity at muscarinic receptor …” (J Med Chem, 2006).

Where a chain is given by its changes, count along the chain named. Calls of active or inactive are those of the source. The calls are words filed in the database; no cut-off is given here.

Assay [1] deals with T1, Muscarinic acetylcholine receptor M1 (Homo sapiens) (UniProt P11229).
T1 sequence (whole entry): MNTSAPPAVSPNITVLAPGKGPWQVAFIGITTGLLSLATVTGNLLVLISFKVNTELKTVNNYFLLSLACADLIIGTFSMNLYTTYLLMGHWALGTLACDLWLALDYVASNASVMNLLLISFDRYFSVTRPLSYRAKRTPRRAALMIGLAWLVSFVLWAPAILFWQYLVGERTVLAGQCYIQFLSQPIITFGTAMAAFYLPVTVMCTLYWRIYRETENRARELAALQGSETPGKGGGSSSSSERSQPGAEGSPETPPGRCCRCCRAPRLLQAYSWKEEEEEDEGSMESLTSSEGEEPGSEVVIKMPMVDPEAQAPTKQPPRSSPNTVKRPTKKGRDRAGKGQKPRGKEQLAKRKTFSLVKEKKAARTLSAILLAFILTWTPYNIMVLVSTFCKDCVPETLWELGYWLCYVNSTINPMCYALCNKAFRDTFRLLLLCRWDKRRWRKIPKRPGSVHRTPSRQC
Kind of assay: Agonist activity at human M1 receptor expressed in A9 L cells assessed as stimulation of phosphoinositide hydrolysis relative to carbachol. Particulars: L929. It counts as functional, cell-based. In outline: (§1)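 A9 L cells stably expressing the receptor, seeded 24 h, labelled overnight with 10 µCi/mL [3H]inositol in inositol-free DMEM; ligands in HBSS with 10 mM LiCl, 20 mM HEPES, 37 °C, 1 h; formic acid extraction, inositol phosphates counted by SPA beads.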

The target in assay [2] is T2, Muscarinic acetylcholine receptor M1/M5 chimeric protein (Homo sapiens, UniProt P08912+P11229).
T2 sequence (P11229 whole entry): T1 sequence (whole entry)
T2 sequence (P08912 whole entry): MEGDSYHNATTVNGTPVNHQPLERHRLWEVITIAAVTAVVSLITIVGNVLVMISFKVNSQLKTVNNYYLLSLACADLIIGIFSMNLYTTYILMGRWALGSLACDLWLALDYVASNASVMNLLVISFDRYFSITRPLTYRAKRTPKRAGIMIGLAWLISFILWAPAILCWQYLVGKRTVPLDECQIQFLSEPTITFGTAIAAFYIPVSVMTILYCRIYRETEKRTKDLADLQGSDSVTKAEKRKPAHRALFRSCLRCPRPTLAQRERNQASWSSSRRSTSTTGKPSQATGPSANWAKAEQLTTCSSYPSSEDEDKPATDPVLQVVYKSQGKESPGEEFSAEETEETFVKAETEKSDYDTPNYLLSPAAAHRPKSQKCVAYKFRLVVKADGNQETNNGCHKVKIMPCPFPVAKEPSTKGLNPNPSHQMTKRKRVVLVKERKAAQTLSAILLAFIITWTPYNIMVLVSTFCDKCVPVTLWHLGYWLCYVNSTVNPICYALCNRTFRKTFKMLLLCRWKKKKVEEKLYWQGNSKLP
Kind of assay: Inhibition of [3H](R)-QNB binding to human M1/M5(o2) chimeric receptor expressed in A9 L cells. Format: cell-based, A9L.

Assay [3] deals with Muscarinic acetylcholine receptor M1 (Homo sapiens, UniProt P11229, Q185E). It counts as functional, cell-based, L929.
The target of assay [4] is T2, Muscarinic acetylcholine receptor M1/M5 chimeric protein. In words: Agonist activity at human M1/M5(o3) chimeric receptor expressed in A9 L cells assessed as stimulation of phosphoinositide hydrolysis. It counts as functional, cell-based, L929.
Assay [5] shares this target. Kind of assay: Agonist activity at human M1/M5(o2) chimeric receptor expressed in A9 L cells assessed as stimulation of phosphoinositide hydrolysis. Format: functional, cell-based, L929.
For assay [6], the target named is T3, Muscarinic acetylcholine receptor M1/M5 chimeric protein (Homo sapiens) (UniProt P11229+P08912). In words: Agonist activity at human M1/M5(o3) chimeric receptor expressed in A9 L cells assessed as stimulation of phosphoinositide hydrolysis relative to carbachol. It counts as functional, cell-based. Particulars: L929. The gist of the method:
as §1

For assay [7], the target named is T2, Muscarinic acetylcholine receptor M1/M5 chimeric protein. In words: Inhibition of [3H](R)-QNB binding to human M1/M5(o3) chimeric receptor expressed in A9 L cells. It counts as cell-based, A9L.
Assay [8] addresses Muscarinic acetylcholine receptor M1 (Homo sapiens, UniProt P11229, T192A). In words: Inhibition of [3H](R)-QNB binding to human M1 receptor Thr192Ala mutant expressed in A9 L cells. It counts as cell-based, A9L.
For assay [9], the target named is T4, Muscarinic acetylcholine receptor M5 (Homo sapiens) (UniProt P08912).
T4 sequence (whole entry): T2 sequence (P08912 whole entry)
In words: Agonist activity at human M5 receptor expressed in A9 L cells assessed as stimulation of phosphoinositide hydrolysis relative to carbachol. It counts as functional, cell-based. Particulars: L929. The gist of the method: as §1

Assay [10] has as its system T5, Muscarinic acetylcholine receptor M1 (Homo sapiens), P11229 [E170K].
T5 sequence (whole entry): T1 sequence (whole entry) with E170K
Kind of assay: Agonist activity at human M1 receptor E170K mutant expressed in A9 L cells assessed as stimulation of phosphoinositide hydrolysis relative to carbachol. Format: functional, cell-based. The conditions noted are these: L929. In outline: as §1

Assay [11] has as its target Muscarinic acetylcholine receptor M1 (Homo sapiens, UniProt P11229, E170K). Format: functional, cell-based, L929.
Assay [12] has as its target T3, Muscarinic acetylcholine receptor M1/M5 chimeric protein (Homo sapiens). Kind of assay: Agonist activity at human M1/M5(o2o3) chimeric receptor expressed in A9 L cells assessed as stimulation of phosphoinositide hydrolysis relative to carbachol. It counts as functional, cell-based. The conditions noted are these: L929. The gist of the method:
as §1

The subject of assay [13] is T6, Muscarinic acetylcholine receptor M1 (Homo sapiens), P11229 [Q185E].
T6 sequence (whole entry): T1 sequence (whole entry) with Q185E
In words: Agonist activity at human M1 receptor Q185E mutant expressed in A9 L cells assessed as stimulation of phosphoinositide hydrolysis relative to carbachol. Format: functional, cell-based. The conditions noted are these: L929. In outline:
as §1

The target of assay [14] is T3, Muscarinic acetylcholine receptor M1/M5 chimeric protein (Homo sapiens). In words: Agonist activity at human M1/M5(o2) chimeric receptor expressed in A9 L cells assessed as stimulation of phosphoinositide hydrolysis relative to carbachol. Format: functional, cell-based. Particulars: L929. The gist of the method: as §1
The target in assay [15] is T2, Muscarinic acetylcholine receptor M1/M5 chimeric protein. In words: Inhibition of [3H](R)-QNB binding to human M1/M5(o2o3) chimeric receptor expressed in A9 L cells. Format: cell-based, A9L.

Muscarinic acetylcholine receptor M1 (Homo sapiens, UniProt P11229, Q185E), sequence (P11229 whole entry Q185E): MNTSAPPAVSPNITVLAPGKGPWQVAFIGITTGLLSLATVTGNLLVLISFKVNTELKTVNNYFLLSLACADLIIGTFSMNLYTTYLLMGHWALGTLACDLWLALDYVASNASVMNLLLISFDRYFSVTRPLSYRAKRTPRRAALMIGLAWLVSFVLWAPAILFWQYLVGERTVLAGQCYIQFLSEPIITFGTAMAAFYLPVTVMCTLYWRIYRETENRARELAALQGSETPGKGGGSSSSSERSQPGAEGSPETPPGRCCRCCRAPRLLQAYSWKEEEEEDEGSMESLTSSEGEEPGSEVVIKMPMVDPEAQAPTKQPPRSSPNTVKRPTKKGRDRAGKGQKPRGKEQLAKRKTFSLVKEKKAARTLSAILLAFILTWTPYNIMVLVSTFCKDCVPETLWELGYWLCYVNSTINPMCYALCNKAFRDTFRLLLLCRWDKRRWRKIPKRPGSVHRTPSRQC
Muscarinic acetylcholine receptor M1 (Homo sapiens, UniProt P11229, E170K), sequence (P11229 whole entry E170K): as the sequence (P11229 whole entry Q185E) above, with E170K, E185Q counted along it
Muscarinic acetylcholine receptor M1 (Homo sapiens, UniProt P11229, T192A), sequence (P11229 whole entry T192A): as the sequence (P11229 whole entry Q185E) above, with E185Q, T192A counted along it

For the molecule `CN1CCC=C(c2nsnc2OCCOCCOCCOCCOc2nsnc2C2=CCCN(C)C2)C1`, the Smax in assay [1] came out at 69%; in assay [6], 23%; in assay [10], 66%; in assay [12], 2%; in assay [13] it was 50%; in assay [14], 34%. Besides, the Ki in [2] is 39.8 nM; in [7], 20 nM; in [8] it was 100 nM; in [15], 100 nM. For the same molecule, the half-maximal effective concentration (EC50) is 50.1 nM in assay [3], 631 nM in [4], 79.4 nM in [5] and 10 nM in assay [11]. For the same molecule, the result in [9] was inactive.
